As a reminder, the Km is the concentration of substrate that gives half-maximal velocity.

This note sets out measurements from ChEMBL document CHEMBL1154924, “Carbonic anhydrase activators: Activation of the beta-carbonic anhydrase from the pathogenic yeast Candida glabrata with amines and amino acids” (Bioorg Med Chem Lett, 2010).

One series addresses T1, Carbonic anhydrase (Candida glabrata CBS 138) (UniProt Q6FTL6).
T1 sequence (whole entry): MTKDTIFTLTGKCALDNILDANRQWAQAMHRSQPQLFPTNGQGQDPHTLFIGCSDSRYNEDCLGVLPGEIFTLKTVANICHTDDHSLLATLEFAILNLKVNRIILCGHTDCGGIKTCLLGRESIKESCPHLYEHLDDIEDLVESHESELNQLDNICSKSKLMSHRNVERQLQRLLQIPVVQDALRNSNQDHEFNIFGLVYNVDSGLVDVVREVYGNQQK
The experiment in a line: Activation of Candida glabrata recombinant carbonic anhydrase by stopped flow CO2 hydration method. Conditions: Nakaseomyces glabratus. Put shortly: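 Recombinant yeast enzyme; stopped-flow CO2 hydration at 25 °C in 20 mM Tris (pH 8.3) and 20 mM NaClO4, with 0.2 mM phenol red read at 557 nm over 10 s. CO2 was 1.7–17 mM. Activators came from 10 mM aqueous stocks and were preincubated 15 min at room temperature with enzyme. Uncatalyzed rates were subtracted. KA was fitted from catalytic enhancement versus activator concentration; mean ± standard error of three assays.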
Regarding `CNC[C@@H](O)c1ccc(O)c(O)c1`, the Ka was 10.8 µM.

Regarding `N[C@H](Cc1ccc(O)c(O)c1)C(=O)O`, the Ka turned out to be 15.1 µM.

As to `N[C@@H](Cc1c[nH]cn1)C(=O)O`, the Ka amounted to 37 µM.

Turning to `NCc1ccccn1`, the Ka is 15 µM.

Take `NCCc1c[nH]cn1`: the Ka came to 27.4 µM.

Take `N[C@@H](Cc1ccc(O)cc1)C(=O)O`: the Ka was 9.5 µM.

Regarding `Nc1ccc(C[C@H](N)C(=O)O)cc1`, the Ka amounted to 31.6 µM.

As for `N[C@@H](Cc1c[nH]c2ccccc12)C(=O)O`, the Ka came out at 22.8 µM.

As for `NCCc1ccc(O)c(O)c1`, the Ka worked out at 27.6 µM.

`N[C@H](Cc1ccc(O)cc1)C(=O)O`: the Ka stood at 7.1 µM.

For `NCCc1c[nH]c2ccc(O)cc12`, the Ka came out at 16.7 µM.

For `N[C@@H](Cc1ccc(O)c(O)c1)C(=O)O`, the Ka was 23.3 µM.

`NCCc1ccccn1`: the Ka came out at 16.3 µM.

As to `NCCN1CCNCC1`, the Ka was 14.9 µM.

Consider `NCCN1CCOCC1`, for which the Ka came to 10.1 µM.

Turning to `N[C@H](Cc1c[nH]c2ccccc12)C(=O)O`, the Ka turned out to be 12.1 µM.

With `N[C@H](Cc1c[nH]cn1)C(=O)O`, the Ka came out at 21.2 µM.

The next series deals with NCCc1c[nH]cn1. Conditions: Homo sapiens.
Regarding “Carbonic anhydrase 2 (Homo sapiens) (from UniProt P00918)”, the Km was 9.3 mM.

The target in another series is Carbonic anhydrase 2 (Homo sapiens) (UniProt P00918). The experiment in a line: Activation of human recombinant carbonic anhydrase isoenzyme 2 by stopped flow CO2 hydration method.
Conditions: not given
Consider `N[C@H](Cc1ccc(O)cc1)C(=O)O`, for which the Ka was 0.058 µM.

For a further series, the target named is T2, Carbonic anhydrase (Methanobacterium thermoautotrophicum) (UniProt Q50565).
T2 sequence (whole entry): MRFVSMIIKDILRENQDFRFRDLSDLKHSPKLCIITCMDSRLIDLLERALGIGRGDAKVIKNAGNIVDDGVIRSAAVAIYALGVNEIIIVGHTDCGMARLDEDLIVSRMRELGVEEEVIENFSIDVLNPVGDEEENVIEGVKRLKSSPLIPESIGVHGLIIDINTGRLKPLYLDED
The experiment in a line: Activation of archaea Methanobacterium thermoautotrophicum recombinant carbonic anhydrase by stopped flow CO2 hydration method. As to conditions: Methanothermobacter thermautotrophicus.
As to `CNC[C@@H](O)c1ccc(O)c(O)c1`, the Ka was determined as 11.5 µM.

`N[C@H](Cc1ccc(O)c(O)c1)C(=O)O`: the Ka was determined as 15.6 µM.

Consider `N[C@@H](Cc1c[nH]cn1)C(=O)O`, for which the Ka amounted to 69 µM.

For `NCc1ccccn1`, the Ka was 18.7 µM.

With `NCCc1c[nH]cn1`, the Ka is 76 µM.

`N[C@@H](Cc1ccc(O)cc1)C(=O)O`: the Ka was 10.5 µM.

Regarding `Nc1ccc(C[C@H](N)C(=O)O)cc1`, the Ka was found to be 89 µM.

For `N[C@@H](Cc1c[nH]c2ccccc12)C(=O)O`, the Ka amounted to 16.9 µM.

In the case of `NCCc1ccc(O)c(O)c1`, the Ka is 51 µM.

Turning to `N[C@H](Cc1ccc(O)cc1)C(=O)O`, the Ka worked out at 19.2 µM.

For the compound `NCCc1c[nH]c2ccc(O)cc12`, the Ka is 62 µM.

In the case of `N[C@@H](Cc1ccc(O)c(O)c1)C(=O)O`, the Ka amounted to 11.4 µM.

In the case of `NCCc1ccccn1`, the Ka stood at 40 µM.

For the compound `NCCN1CCNCC1`, the Ka was determined as 13.8 µM.

As for `NCCN1CCOCC1`, the Ka was 18.5 µM.

As for `N[C@H](Cc1c[nH]c2ccccc12)C(=O)O`, the Ka was found to be 41 µM.

Take `N[C@H](Cc1c[nH]cn1)C(=O)O`: the Ka is 57 µM.

In another series the target is T3, Carbonic anhydrase (Saccharomyces cerevisiae S288c) (UniProt P53615).
T3 sequence (whole entry): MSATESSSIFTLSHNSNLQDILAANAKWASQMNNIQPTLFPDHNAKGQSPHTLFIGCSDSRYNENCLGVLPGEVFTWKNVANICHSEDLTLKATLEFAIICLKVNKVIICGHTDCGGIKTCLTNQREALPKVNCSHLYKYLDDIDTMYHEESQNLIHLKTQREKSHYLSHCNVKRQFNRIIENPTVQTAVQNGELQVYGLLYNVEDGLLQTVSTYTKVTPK
The experiment in a line: Activation of Saccharomyces cerevisiae recombinant Nce103p by stopped flow CO2 hydration method.
Conditions: not given
Take `N[C@H](Cc1ccc(O)cc1)C(=O)O`: the Ka is 84 µM.
